Legend:
Pseudomonas aeruginosa [1] = test: Antibacterial activity against Pseudomonas aeruginosa ATCC 27853 after 18 hrs by broth microdilution method; format: functional; settings: ATCC 27853, 18 h
In short: (§1)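 Broth microdilution per CLSI in cation-adjusted Mueller-Hinton broth. 100 µL inoculum (~10^6 cfu/mL in CaMHB) mixed with 100 µL CaMHB containing compound, 0 to 128 µM. Incubated 18 h at 37 °C. MIC taken as the lowest concentration with no visible growth. Polymyxin B served as positive control. Isolates were stored at -80 °C in tryptone soy broth with 20% glycerol.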

Pseudomonas aeruginosa [2] = test: Antibacterial activity against Pseudomonas aeruginosa isolate 18878B klon 1 after 18 hrs by broth microdilution method; format: functional; settings: isolate 18878B klon 1, 18 h; in short: as §1
Acinetobacter baumannii [3] = test: Antibacterial activity against Acinetobacter baumannii isolate 246-01-C after 18 hrs by broth microdilution method; format: functional; in short: as §1
Acinetobacter baumannii [4] = test: Antibacterial activity against Acinetobacter baumannii ATCC 17978 after 18 hrs by broth microdilution method; format: functional; settings: ATCC 17978, 18 h; in short: as §1
Acinetobacter baumannii [5] = test: Antibacterial activity against Acinetobacter baumannii ATCC 19606 col10 after 18 hrs by broth microdilution method; format: functional; settings: ATCC 19606 = CIP 70.34 = JCM 6841 col10, 18 h; in short: as §1
Klebsiella pneumoniae [6] = test: Antibacterial activity against Klebsiella pneumoniae ATCC 13883 after 18 hrs by broth microdilution method; format: functional; settings: ATCC 13883, 18 h; in short: as §1
Klebsiella pneumoniae [7] = test: Antibacterial activity against Klebsiella pneumoniae isolate M320445 after 18 hrs by broth microdilution method; format: functional; settings: isolate M320445, 18 h; in short: as §1
Klebsiella pneumoniae [8] = test: Antibacterial activity against Klebsiella pneumoniae isolate 1 after 18 hrs by broth microdilution method; format: functional; settings: isolate 1, 18 h; in short: as §1
Klebsiella pneumoniae [9] = test: Antibacterial activity against Klebsiella pneumoniae isolate 224-11-C after 18 hrs by broth microdilution method; format: functional; in short: as §1
Enterococcus faecium = test: Antibacterial activity against vancomycin-resistant Enterococcus faecium ATCC 700221 after 18 hrs by broth microdilution method; format: functional; settings: ATCC 700221, 18 h; in short: as §1
Klebsiella pneumoniae [10] = test: Antibacterial activity against Klebsiella pneumoniae isolate 248-33-D after 18 hrs by broth microdilution method; format: functional; in short: as §1
Escherichia coli [11] = test: Antibacterial activity against Escherichia coli N2381 after 18 hrs by broth microdilution method; format: functional; settings: N2381, 18 h; in short: as §1
Escherichia coli [12] = test: Antibacterial activity against Escherichia coli N4149 after 18 hrs by broth microdilution method; format: functional; settings: N4149, 18 h; in short: as §1
Escherichia coli [13] = test: Antibacterial activity against Escherichia coli N11281 after 18 hrs by broth microdilution method; format: functional; settings: N11281, 18 h; in short: as §1
Staphylococcus aureus [14] = test: Antibacterial activity against methicillin-resistant Staphylococcus aureus ATCC 43300 after 18 hrs by broth microdilution method; format: functional; settings: ATCC 43300, 18 h; in short: as §1
Staphylococcus aureus [15] = test: Antibacterial activity against vancomycin-intermediate Staphylococcus aureus ATCC 700698 after 18 hrs by broth microdilution method; format: functional; settings: ATCC 700698, 18 h; in short: as §1
Staphylococcus aureus [16] = test: Antibacterial activity against vancomycin-resistant Staphylococcus aureus ATCC 700699 after 18 hrs by broth microdilution method; format: functional; settings: ATCC 700699, 18 h; in short: as §1
[17] = Selectivity index, ratio of CC50 for human HepG2 cells in presence of 1% FBS to MIC for Pseudomonas aeruginosa ATCC 27853; format: toxicity; settings: read-out: Selectivity Index
In short: (§2)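 Selectivity index is CC50 (1% FBS) divided by MIC. […] They then got compound at 300 to 0.14 µM (3-fold steps) for 24 h at 37 °C, 5% CO2. Resazurin (10 µM, 2 h) was read at ex/em 560/590 in duplicate wells. For MIC, CLSI broth microdilution was run in CaMHB with ~10^6 cfu/mL inoculum and 0–128 µM compound.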

[18] = Selectivity index, ratio of CC50 for human HepG2 cells in presence of 1% FBS to MIC for Pseudomonas aeruginosa isolate 912; format: toxicity; settings: read-out: Selectivity Index; in short: as §2
[19] = Selectivity index, ratio of CC50 for human HepG2 cells in presence of 1% FBS to MIC for Pseudomonas aeruginosa isolate 19147nm; format: toxicity; settings: read-out: Selectivity Index; in short: as §2
[20] = Selectivity index, ratio of CC50 for human HepG2 cells in presence of 1% FBS to MIC for Pseudomonas aeruginosa isolate 18878B klon 1; format: toxicity; settings: read-out: Selectivity Index; in short: as §2
[21] = Selectivity index, ratio of CC50 for human HepG2 cells in presence of 1% FBS to MIC for Pseudomonas aeruginosa isolate M146201; format: toxicity; settings: read-out: Selectivity Index; in short: as §2
[22] = Selectivity index, ratio of CC50 for human HepG2 cells in presence of 1% FBS to MIC for Acinetobacter baumannii ATCC 19606; format: toxicity; settings: read-out: Selectivity Index
[23] = Selectivity index, ratio of CC50 for human HepG2 cells in presence of 1% FBS to MIC for Acinetobacter baumannii isolate 246-01-C; format: toxicity; settings: read-out: Selectivity Index
[24] = Selectivity index, ratio of CC50 for human HepG2 cells in presence of 1% FBS to MIC for Acinetobacter baumannii ATCC 17978; format: toxicity; settings: read-out: Selectivity Index
[25] = Selectivity index, ratio of CC50 for human HepG2 cells in presence of 1% FBS to MIC for Acinetobacter baumannii ATCC 19606 col10; format: toxicity; settings: read-out: Selectivity Index
[26] = Selectivity index, ratio of CC50 for human HepG2 cells in presence of 1% FBS to MIC for Acinetobacter baumannii ATCC 17978 col10; format: toxicity; settings: read-out: Selectivity Index
[27] = Selectivity index, ratio of CC50 for human HepG2 cells in presence of 1% FBS to MIC for Klebsiella pneumoniae ATCC 13883; format: toxicity; settings: read-out: Selectivity Index
[28] = Selectivity index, ratio of CC50 for human HepG2 cells in presence of 1% FBS to MIC for Klebsiella pneumoniae isolate M320445; format: toxicity; settings: read-out: Selectivity Index
[29] = Selectivity index, ratio of CC50 for human HepG2 cells in presence of 1% FBS to MIC for Klebsiella pneumoniae isolate 1; format: toxicity; settings: read-out: Selectivity Index
[30] = Selectivity index, ratio of CC50 for human HepG2 cells in presence of 1% FBS to MIC for Escherichia coli N11281; format: toxicity; settings: read-out: Selectivity Index
[31] = Selectivity index, ratio of CC50 for human HepG2 cells in presence of 1% FBS to MIC for vancomycin-resistant Enterococcus faecium ATCC 700221; format: toxicity; settings: read-out: Selectivity Index; in short: as §2
[32] = tested on: Mycobacterium tuberculosis; test: Antimycobacterial activity against Mycobacterium tuberculosis H37Rv ATCC 25618 after 7 days by resazurin dye based assay; format: functional; settings: H37Rv ATCC 25618, 168 h
In short: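 H37Rv grown at 37 °C in 7H9 with 10% ADC, 0.5% glycerol and 0.02% tyloxapol. Compounds serially diluted in water, 0 to 10 µM, in triplicate. Culture adjusted to OD600 0.001 and incubated 7 days at 37 °C. Resazurin (0.05% w/v) added for 4-24 h and fluorescence read at 590 nm. MIC is the lowest concentration giving complete growth inhibition versus untreated. Rifampicin served as control.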

[33] = Selectivity index, ratio of CC50 for human HepG2 cells in presence of 1% FBS to MIC for Mycobacterium tuberculosis H37Rv ATCC 25618; format: toxicity; settings: read-out: Selectivity Index
[34] = Selectivity index, ratio of CC50 for human HepG2 cells in presence of 1% FBS to IC50 for CQ-sensitive GFP-fused Plasmodium falciparum D10; format: toxicity; settings: read-out: Ratio IC50

`c1ccc2c(c1)[I+]c1ccccc1-2` showed an MIC (Pseudomonas aeruginosa [1]) of 75 µM, an MIC (Pseudomonas aeruginosa [2]) of 4.7 µM and an MIC (Acinetobacter baumannii [3]) of 4.7 µM. The MIC (Acinetobacter baumannii [4]) was 2.3 µM, the MIC (Acinetobacter baumannii [5]) was 4.7 µM and the MIC (Klebsiella pneumoniae [6]) was 37 µM. It also gave an MIC (Klebsiella pneumoniae [7]) of 37 µM, an MIC (Klebsiella pneumoniae [8]) of 75 µM and an MIC (Klebsiella pneumoniae [9]) of 75 µM. For the same compound, the MIC (Enterococcus faecium) was 4.7 µM, the MIC (Klebsiella pneumoniae [10]) was 37 µM and the MIC (Escherichia coli [11]) was 37 µM. For the same compound, the MIC (Escherichia coli [12]) was 37 µM, the MIC (Escherichia coli [13]) was 37 µM and the MIC (Staphylococcus aureus [14]) was 4.7 µM. It also gave an MIC (Staphylococcus aureus [15]) of 19 µM, an MIC (Staphylococcus aureus [16]) of 19 µM and a selectivity ratio [17] of 0.39. For the same compound, the selectivity ratio [18] was 6.3, the selectivity ratio [19] was 13 and the selectivity ratio [20] was 6.3. The selectivity ratio [21] was 3.1, the selectivity ratio [22] was 3.1 and the selectivity ratio [23] was 6.3. The selectivity ratio [24] was 13, the selectivity ratio [25] was 6.3 and the selectivity ratio [26] was 50. It also gave a selectivity ratio [27] of 0.78, a selectivity ratio [28] of 0.78 and a selectivity ratio [29] of 0.78. The selectivity ratio [30] was 0.78, the selectivity ratio [31] was 6.3 and the MIC [32] was 0.3 µM. It also gave a selectivity ratio [33] of 96 and a selectivity ratio [34] of 221.
With `COc1cccc2c1-c1ccccc1[I+]2` the MIC (Pseudomonas aeruginosa [1]) was > 70 µM, the MIC (Pseudomonas aeruginosa [2]) was 70 µM and the MIC (Acinetobacter baumannii [3]) was 70 µM. For the same compound, the MIC (Acinetobacter baumannii [4]) was 35 µM, the MIC (Acinetobacter baumannii [5]) was 17 µM and the MIC (Klebsiella pneumoniae [6]) was > 70 µM. The MIC (Klebsiella pneumoniae [7]) was 70 µM, the MIC (Klebsiella pneumoniae [8]) was > 70 µM and the MIC (Klebsiella pneumoniae [9]) was > 70 µM. For the same compound, the MIC (Enterococcus faecium) was 8.7 µM, the MIC (Klebsiella pneumoniae [10]) was > 70 µM and the MIC (Escherichia coli [11]) was 70 µM. The MIC (Escherichia coli [12]) was > 70 µM, the MIC (Escherichia coli [13]) was > 70 µM and the MIC (Staphylococcus aureus [14]) was 35 µM. The MIC (Staphylococcus aureus [15]) was 35 µM, the MIC (Staphylococcus aureus [16]) was 35 µM and the selectivity ratio [17] was > 0.55. The selectivity ratio [18] was 0.55, the selectivity ratio [19] was 0.55 and the selectivity ratio [20] was 0.55. The selectivity ratio [21] was > 0.55, the selectivity ratio [22] was 1.1 and the selectivity ratio [23] was 0.55. The selectivity ratio [24] was 1.1, the selectivity ratio [25] was 2.2 and the selectivity ratio [26] was 1.1. For the same compound, the selectivity ratio [27] was > 0.55, the selectivity ratio [28] was 0.55 and the selectivity ratio [29] was > 0.55. The selectivity ratio [30] was > 0.55, the selectivity ratio [31] was 4.4 and the MIC [32] was 4.4 µM. It also gave a selectivity ratio [33] of 8.8 and a selectivity ratio [34] of 225.
For `Fc1cccc2c1-c1ccccc1[I+]2`, the MIC (Pseudomonas aeruginosa [1]) was 2.2 µM, the MIC (Pseudomonas aeruginosa [2]) was < 0.28 µM and the MIC (Acinetobacter baumannii [3]) was < 0.28 µM. For the same compound, the MIC (Acinetobacter baumannii [4]) was 0.56 µM, the MIC (Acinetobacter baumannii [5]) was 0.56 µM and the MIC (Klebsiella pneumoniae [6]) was 4.5 µM. The MIC (Klebsiella pneumoniae [7]) was 9 µM, the MIC (Klebsiella pneumoniae [8]) was 9 µM and the MIC (Klebsiella pneumoniae [9]) was 9 µM. For the same compound, the MIC (Enterococcus faecium) was 0.56 µM, the MIC (Klebsiella pneumoniae [10]) was 9 µM and the MIC (Escherichia coli [11]) was 1.1 µM. For the same compound, the MIC (Escherichia coli [12]) was 1.1 µM, the MIC (Escherichia coli [13]) was 4.5 µM and the MIC (Staphylococcus aureus [14]) was 2.2 µM. For the same compound, the MIC (Staphylococcus aureus [15]) was 2.2 µM, the MIC (Staphylococcus aureus [16]) was 2.2 µM and the selectivity ratio [17] was 2.1. For the same compound, the selectivity ratio [18] was 1, the selectivity ratio [19] was < 16 and the selectivity ratio [20] was < 16. The selectivity ratio [21] was 4.1, the selectivity ratio [22] was 8.2 and the selectivity ratio [23] was < 16. The selectivity ratio [24] was 8.2, the selectivity ratio [25] was 8.2 and the selectivity ratio [26] was < 16. For the same compound, the selectivity ratio [27] was 1, the selectivity ratio [28] was 0.51 and the selectivity ratio [29] was 0.51. For the same compound, the selectivity ratio [30] was 1, the selectivity ratio [31] was 8.2 and the MIC [32] was 0.29 µM. It also gave a selectivity ratio [33] of 16 and a selectivity ratio [34] of 96.

Source: ChEMBL document CHEMBL4145448, “Broad activity of diphenyleneiodonium analogues against Mycobacterium tuberculosis, malaria parasites and bacterial pathogens” (Eur J Med Chem, 2018)
